# Casp6 inh – human caspase-6 inhibitors, primary screen, biochemical, VEID-R110 fluorescence, single point, set 2 | P55212 | purified caspase-6, Z-VEID-R110 cleavage fluorescence | inhibition, % at 12.5 µM | 350,000 compounds, 0.53% hits | AID 686996, 2013;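 active = mean inhibition across replicates at least about 35%, with every replicate also reaching that limit, limit read from the data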;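 note: 0% = median of neutral control wells and 100% = no fluorescence left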
# Target sequence (P55212 24-179 limits assumed): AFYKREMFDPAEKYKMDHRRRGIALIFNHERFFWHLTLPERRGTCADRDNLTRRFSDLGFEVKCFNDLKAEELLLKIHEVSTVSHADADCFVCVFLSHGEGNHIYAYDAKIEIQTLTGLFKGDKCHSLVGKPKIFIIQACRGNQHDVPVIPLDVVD
# Target sequence (P55212 194-293 limits assumed): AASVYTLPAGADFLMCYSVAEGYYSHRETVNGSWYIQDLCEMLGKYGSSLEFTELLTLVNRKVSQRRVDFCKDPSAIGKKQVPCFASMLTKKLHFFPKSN
# NS3 helicase inh – inhibitors of HCV NS3 helicase, primary screen, biochemical, Cy5 molecular beacon fluorescence; NS3 helicase DNA unwinding; inhibition, % at 10.9 µM; 290,000 compounds, 0.56% hits; AID 1800, 2009;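 active = inhibition above the mean of all tested compounds plus 3 SD, set per campaign, cut at about 35% in these data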;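 note: 0% = DMSO wells and 100% = thioflavine S control wells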
#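 Assay system: hepatitis C virus NS3 helicase domain fragment enzyme. Also added: annealed dual-labelled DNA beacon duplex, ATP-started. Timing: 1 h reaction at 25 °C, ATP-initiated. Technique: Cy5 fluorescence at 0 and 60 min, beacon hairpin quenching. Evaluation: % inhibition of unwinding. Replication: one well per compound.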
# NSD2 inh – NSD2 histone methyltransferase inhibitors, primary screen, biochemical, AlphaScreen, single concentration, set 2; Histone-lysine N-methyltransferase NSD2 (Homo sapiens), O96028; NSD2 peptide methylation, 120 min; inhibition, % at 12.5 µM; 310,000 compounds, 0.54% hits; AID 743445, 2014
# DNMT1 inh – human DNMT1 methyltransferase inhibitors, primary screen, biochemical, molecular beacon, fluorescence, HinP1I cleavage, uHTS. 360,000 compounds, 0.83% hits. AID 588458, 2011. DNA (cytosine-5)-methyltransferase 1 (Homo sapiens), P26358. inhibition (reported as % activation of signal), % at 10 µM
# Starred values were filed as active, the others as inactive; nt = no result given; + = active, no number; ! = a repeat was not active. Shown are actives, neighbours in structure and some others; about 1.5% of the full set was active somewhere. Cut-off read from the data, not from the text of the source, unless noted: active = inhibition above about 50%; inactive = the rest.
SMILES,Casp6 inh,NS3 helicase inh,NSD2 inh,DNMT1 inh
CCN(CC)c1ccc(NC(=O)Cn2ncc3c(C)n(Cc4ccccc4F)c(C)c3c2=O)c(C)c1,-1,8,0,60*
C=C(CC[C@@H](O)C(C)(C)O)[C@H]1CC[C@]2(C)[C@@H]1CCC1[C@@]3(C)CC[C@H](O)C(C)(C)C3CC[C@]12C (stereo partly drawn),-1,nt,nt,11
CCOC(=O)C1=C(COC(=O)c2ccc([N+](=O)[O-])o2)NC(=O)NC1C (stereo not drawn),43*,nt,28,-5
CCOC(=O)/C(C#N)=C/Nc1ccccc1NS(=O)(=O)c1cccc(C(C)=O)c1,38*,9,0,1
O=C(CSc1nnc2ccccn12)NC(=O)c1ccccc1Cl,39*,nt,1,43
CC[C@H](C)/C=C(C)/C=C/c1cc2c(cn1)C(=O)[C@@](C)(OC(C)=O)C(O)=C2Cl,51*,nt,nt,30
O=C(CCN1CCCCC1)NCC[C@@H]1CC[C@@H](NC(=O)C2CCCC2)[C@@H](CO)O1,0,nt,nt,nt
O=S(=O)(Nc1ccc(O)c2ncccc12)c1ccccc1F,nt,nt,nt,59*
CSc1ccccc1NC(=O)Nc1ccccc1,44*,-3,-1,2
O=C1C2=C(c3ccccc31)[N+](=O)[C@@H]1CCCC[C@@H]1N2[O-],63*,-2,27,-12
CCOC(=O)C1CCN(C2=C(NS(=O)(=O)c3ccc(Cl)cc3)C(=O)c3ccccc3C2=O)CC1,0,2,67*,-10
CN(C)C(=O)c1cccc(-c2ccc(C3[C@H]4CNC[C@@H]3N4C(=O)NC3CCCC3)cc2)c1 (stereo partly drawn),3,nt,nt,nt
Cn1c(SCC(=O)c2ccc(O)c(O)c2)nnc1-c1cccs1,40*,16,16,10
COc1cccc(C(=O)N2CCN(Cc3ccc(OC)cc3OC)CC2)c1,42*,-4,-1,0
C[C@H]1CN([C@@H](C)CO)S(=O)(=O)c2ccc(-c3ccccc3)cc2O[C@@H]1CN(C)S(C)(=O)=O,-3,nt,nt,nt
O=C(NCc1ccco1)c1ccc(C(=O)NCc2ccco2)cc1,40*,nt,-1,19
Cc1ccc(S(=O)(=O)Nc2ccc3c(c2)C(=O)N([C@H](C)CO)C[C@H](C)[C@@H](CN(C)C(=O)Cc2ccccc2)OCCCC[C@@H](C)O3)cc1,1,nt,nt,nt
COC(=O)C[C@H]1CC[C@H](NS(=O)(=O)c2ccccc2F)[C@H](CO)O1,2,nt,nt,nt
CC(/C=C1\SC(=S)N(NC(=O)c2ccc(C)cc2)C1=O)=C\c1ccccc1,nt,9,1,4
COc1ccccc1NC(=O)c1ccccc1S(=O)(=O)c1ccc([N+](=O)[O-])cc1,40*,-3,3,0
COc1ccc(S(=O)(=O)N[C@@H]2C=C[C@H](CC(=O)N3CCc4ccccc4C3)O[C@H]2CO)cc1,4,nt,nt,nt
C[C@@H]1CN([C@@H](C)CO)C(=O)c2cccc(NC(=O)Nc3ccc(F)cc3)c2O[C@H]1CN(C)S(C)(=O)=O,2,nt,nt,nt
C=C1c2cccc(O)c2C(=O)C2C(=O)[C@]3(O)C(=O)C(C(N)=O)C(=O)[C@@H](N(C)C)[C@@H]3[C@@H](O)[C@H]12 (stereo partly drawn),nt,nt,nt,94*
O=C(/C=C/c1ccc(O)cc1)c1ccc(NC2=C(N3CCCCC3)C(=O)c3ccccc3C2=O)cc1,3,-20,13,-2
CC(C)(C)OC(=O)N1CCC(c2cc(=O)n3[nH]cc(C(=O)Nc4ccc(F)c(Cl)c4)c3n2)CC1,10,25,0,-10
SMILES,Casp6 inh,NS3 helicase inh,NSD2 inh,DNMT1 inh
O=C1NC(=S)S/C1=C/c1ccc(N2CCOCC2)o1,nt,17,20,-4
Nc1cccc(NC(=O)c2cccs2)c1,nt,-5,2,-3
O=C(/C=C/c1ccco1)c1cccnc1,65*,7,28,48
Oc1ccc(/C=N/n2c(-c3ccccc3)n[nH]c2=S)cc1Br,52*,-1,4,3
CC(=O)c1ccc(S(=O)(=O)N2CCN(C(=O)c3ccc(-n4cncn4)c([N+](=O)[O-])c3)CC2)cc1,54*,nt,1,0
O=C(O)c1cc([N+](=O)[O-])cc2c1C=Cc1ccccc1O2,38*,31,4,19
O=C(c1ccc(F)cc1)N1CC[C@@H]2[C@@H](CO)Nc3ccc(-c4ccccc4F)cc3[C@@H]21,4,nt,nt,nt
COc1ccc(NC(=O)c2cc3c([nH]c4ccccc43)c(C)n2)cc1,1,-11,-5,-3
Cc1cccc(C(=O)Oc2ccc(/C=N/NC(=O)c3cc(O)cc(O)c3)cc2)c1,21,7,19,69*
c1coc(-c2ncc[nH]2)c1,nt,-4,4,0
CC1=Nc2ccc(C)cc2/C1=C/c1c(N)n2oc(C)cc2nc1=O,-2,-4,0,56*!
CC(NC(=O)Cn1ncc(Cl)c(Cl)c1=O)C12CC3CC(CC(C3)C1)C2 (stereo not drawn),nt,7,5,59*
O=C(CNC(=O)c1ccco1)NCC(=O)OCc1ccc(Cl)cc1,nt,-4,2,1
CCCNC(=O)C[C@H]1CC[C@@H]2[C@H](COc3ccc(NC(=O)c4cscn4)cc3C(=O)N2C)O1,1,nt,nt,nt
CN1CCN(C2=CC3=CC(=C(C#N)C#N)CCC3CC2)CC1 (stereo not drawn),nt,4,2,+
CO[C@@H]1CN(C)C(=O)c2ccc(NC(=O)CN(C)C)cc2OC[C@@H](C)N(C(=O)C2CCOCC2)C[C@H]1C,0,nt,nt,nt
O=C(Nc1c(-c2ccc3c(c2)OCO3)[nH][nH]c1=O)c1ccccc1,45*,nt,nt,15
Cc1cc2c(=Cc3ccc(N(C)C)cc3)c3ccccc3n2[n+]1C,-4,nt,55*,12
C=CCNC(=S)N1CCC(C(=O)c2ccc(Cl)cc2)CC1,64*,-6,1,0
COc1ccc(CC(=O)c2ccccc2C(=O)O)cc1,nt,3,nt,1
COC(=O)c1ccc(C)c(NC(=O)CSc2sc3c(O)cc(=O)[nH]c3c2C#N)c1,54*,8,28,27
C=CCn1c(Cc2ccccc2)n[nH]c1=S,-7,-10,0,1
Cn1c(CSCCOc2ccccc2)n[nH]c1=S,45*,9,-1,0
O=C(Nc1ccc(F)cc1)c1ccccc1NC(=O)C1CC=CCC1C(=O)O (stereo not drawn),37*,3,-2,2
C[C@@H]1CN([C@@H](C)CO)C(=O)c2cc(NC(=O)CCCN(C)C)ccc2O[C@H]1CN(C)S(=O)(=O)c1ccc(F)cc1,0,nt,nt,nt
C/C=C/c1ccc([C@@H]2[C@H](CO)N(C(=O)C3CCC3)C23CN(S(=O)(=O)CC)C3)cc1,-1,nt,nt,nt
C[C@H]1CN([C@@H](C)CO)C(=O)CCCn2cc(nn2)CO[C@H]1CN(C)Cc1ccccc1C(F)(F)F,-2,nt,nt,nt
CC(C)C(=O)C1=Cc2cccc([N+](=O)[O-])c2OC1N1CCOCC1 (stereo not drawn),37*,nt,2,-10
